According to ChEMBL document CHEMBL1914326, “Synthesis and anticonvulsant properties of new acetamide derivatives of phthalimide, and its saturated cyclohexane and norbornene analogs” (Eur J Med Chem, 2011):
The source made the active and inactive calls. The calls are words filed in the database; no cut-off is given here.

Tests used:
Mus musculus [1] = test: Anticonvulsant activity in CF1 albino mouse assessed as protection against subcutaneous pentylenetetrazole-induced seizures at 300 mg/kg, ip after 0.5 hrs; assay type: functional, organism-based; design: dose 300 mg/kg
Procedure, shortened: (§1)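 Male CF-1 mice in groups of eight were dosed i.p. at 30, 100 or 300 mg/kg in 0.5% methylcellulose/water. At 0.5 and 4 h, pentylenetetrazole 85 mg/kg (CD97 dose) was given s.c. This dose produces clonic seizures lasting at least 5 s. The minimum protective dose was recorded, with a top dose of 300 mg/kg.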

Mus musculus [2] = test: Neurotoxicity in CF1 albino mouse assessed as motor impairment at 300 mg/kg, ip after 4 hrs by rotarod test; assay type: toxicity, organism-based; design: dose 300 mg/kg, route intraperitoneal; settings: in vivo
Procedure, shortened: (§2)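 Acute neurotoxicity was scored on the minimal motor impairment rotorod test in male CF-1 mice. Animals in groups of eight were dosed i.p. at 30, 100 or 300 mg/kg in 0.5% methylcellulose/water and examined at 0.5 and 4 h. Untreated controls keep their balance on the rod for a prolonged time. The minimum dose causing impairment was recorded.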

Mus musculus [3] = test: Neurotoxicity in CF1 albino mouse assessed as motor impairment at 300 mg/kg, ip after 0.5 hrs by rotarod test; assay type: toxicity, organism-based; design: dose 300 mg/kg, route intraperitoneal; settings: in vivo; procedure, shortened: as §2
Mus musculus [4] = test: Anticonvulsant activity in CF1 albino mouse assessed as protection against subcutaneous pentylenetetrazole-induced seizures at 300 mg/kg, ip after 4 hrs; assay type: functional, organism-based; design: dose 300 mg/kg; procedure, shortened: as §1
Mus musculus [5] = test: Anticonvulsant activity in ip dosed CF1 albino mouse assessed as protection against maximal electroshock after 0.5 hrs; assay type: functional; settings: read-out: MED
Procedure, shortened: (§3)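 Male albino CF-1 mice in groups of eight received i.p. doses of 30, 100 and 300 mg/kg, suspended in 0.5% methylcellulose/water. Maximal electroshock seizures were tested at 0.5 and 4 h, with one additional 0.25 h reading at 100 mg/kg. The minimum dose giving protection was recorded. A dash means no activity at 300 mg/kg.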

Mus musculus [6] = test: Anticonvulsant activity in CF1 albino mouse assessed as protection against maximal electroshock at 300 mg/kg, ip after 4 hrs; assay type: functional, organism-based; design: dose 300 mg/kg; procedure, shortened: as §3
Mus musculus [7] = test: Anticonvulsant activity in ip dosed CF1 albino mouse assessed as protection against maximal electroshock after 4 hrs; assay type: functional; settings: read-out: MED; procedure, shortened: as §3
Mus musculus [8] = test: Anticonvulsant activity in CF1 albino mouse assessed as protection against maximal electroshock at 300 mg/kg, ip after 0.5 hrs; assay type: functional, organism-based; design: dose 300 mg/kg; procedure, shortened: as §3
Mus musculus [9] = test: Neurotoxicity in ip dosed CF1 albino mouse assessed as minimum dose required to cause motor impairment after 0.5 hrs by rotarod test; assay type: toxicity, organism-based; settings: in vivo; procedure, shortened: as §2
Mus musculus [10] = test: Anticonvulsant activity in ip dosed CF1 albino mouse assessed as protection against subcutaneous pentylenetetrazole-induced after 0.5 hrs; assay type: functional; settings: read-out: MED; procedure, shortened: as §1
Rattus norvegicus [11] = test: Anticonvulsant activity in Sprague-Dawley albino rat assessed as protection against maximal electroshock at 30 mg/kg, po after 1 hr; assay type: functional
Procedure, shortened: (§4)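 Male Sprague-Dawley rats in groups of four received 30 mg/kg p.o. as a suspension in 0.5% methylcellulose/water. Maximal electroshock seizure protection was scored at 0.25, 0.5, 1, 2 and 4 h and reported as rats protected/rats tested.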

Rattus norvegicus [12] = test: Anticonvulsant activity in Sprague-Dawley albino rat assessed as protection against maximal electroshock at 30 mg/kg, po after 0.25 hrs; assay type: functional; procedure, shortened: as §4
Rattus norvegicus [13] = test: Anticonvulsant activity in Sprague-Dawley albino rat assessed as protection against maximal electroshock at 30 mg/kg, po after 0.5 hrs; assay type: functional; procedure, shortened: as §4
Rattus norvegicus [14] = test: Anticonvulsant activity in Sprague-Dawley albino rat assessed as protection against maximal electroshock at 30 mg/kg, po after 2 hrs; assay type: functional; procedure, shortened: as §4
Rattus norvegicus [15] = test: Neurotoxicity in Sprague-Dawley albino rat assessed as motor impairment at 30 mg/kg, po by rotarod test; assay type: toxicity, organism-based; design: dose 30 mg/kg, route oral; settings: in vivo
Procedure, shortened: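 Male Sprague-Dawley rats in groups of four were given 30 mg/kg orally in 0.5% methylcellulose/water. Motor impairment was then assessed on the standardized minimal motor impairment rotorod test.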

Rattus norvegicus [16] = test: Anticonvulsant activity in Sprague-Dawley albino rat assessed as protection against maximal electroshock at 30 mg/kg, po after 4 hrs; assay type: functional; procedure, shortened: as §4
Mus musculus [17] = test: Anticonvulsant activity in ip dosed CF1 albino mouse assessed as protection against subcutaneous pentylenetetrazole-induced after 4 hrs; assay type: functional; settings: read-out: MED; procedure, shortened: as §1

Structure (SMILES): O=C(CN1C(=O)C2CCCCC2C1=O)N1CCN(c2cccc(C(F)(F)F)c2)CC1 (configuration not stated)
- Activity (Mus musculus [1]): inactive
- Activity (Mus musculus [2]): Non-toxic
- Activity (Mus musculus [3]): Non-toxic
- Activity (Mus musculus [4]): inactive
- minimal effective dose (Mus musculus [5]): 100 mg/kg
- Activity (Mus musculus [6]): inactive

Structure (SMILES): O=C(CN1C(=O)c2ccccc2C1=O)N1CCN(c2cccc(C(F)(F)F)c2)CC1
- Activity (Mus musculus [1]): inactive
- Activity (Mus musculus [2]): Non-toxic
- Activity (Mus musculus [3]): Non-toxic
- minimal effective dose (Mus musculus [7]): 100 mg/kg
- Activity (Mus musculus [4]): inactive
- Activity (Mus musculus [8]): inactive

Structure (SMILES): O=C(CN1C(=O)c2ccccc2C1=O)N1CCN(c2cccc(Cl)c2)CC1
- Activity (Mus musculus [1]): inactive
- Activity (Mus musculus [2]): Non-toxic
- Activity (Mus musculus [3]): Non-toxic
- Activity (Mus musculus [4]): inactive
- Activity (Mus musculus [6]): inactive
- Activity (Mus musculus [8]): inactive

Structure (SMILES): O=C(CN1C(=O)C2CCCCC2C1=O)N1CCN(Cc2ccccc2)CC1 (configuration not stated)
- Activity (Mus musculus [1]): inactive
- Activity (Mus musculus [2]): Non-toxic
- Activity (Mus musculus [4]): inactive
- MTC (Mus musculus [9]): 300 mg/kg
- Activity (Mus musculus [6]): inactive
- Activity (Mus musculus [8]): inactive

Structure (SMILES): O=C(CN1C(=O)C2C3C=CC(C3)C2C1=O)N1CCN(c2ccccc2)CC1 (configuration not stated)
- Activity (Mus musculus [1]): inactive
- Activity (Mus musculus [2]): Non-toxic
- Activity (Mus musculus [3]): Non-toxic
- Activity (Mus musculus [4]): inactive
- Activity (Mus musculus [6]): inactive
- Activity (Mus musculus [8]): inactive

Structure (SMILES): O=C(CN1C(=O)c2ccccc2C1=O)N1CCN(c2ccccc2F)CC1
- minimal effective dose (Mus musculus [10]): 300 mg/kg
- Activity (Mus musculus [2]): Non-toxic
- Activity (Mus musculus [3]): Non-toxic
- Activity (Mus musculus [4]): inactive
- minimal effective dose (Mus musculus [5]): 300 mg/kg
- Activity (Mus musculus [6]): inactive

Structure (SMILES): O=C(CN1C(=O)C2CCCCC2C1=O)N1CCN(CCO)CC1 (configuration not stated)
- Activity (Mus musculus [1]): inactive
- Activity (Mus musculus [2]): Non-toxic
- Activity (Mus musculus [3]): Non-toxic
- Activity (Mus musculus [4]): inactive
- Activity (Mus musculus [6]): inactive
- Activity (Mus musculus [8]): inactive

Structure (SMILES): O=C(CN1C(=O)c2ccccc2C1=O)N1CCN(c2ccccc2Cl)CC1
- Activity (Mus musculus [1]): inactive
- Activity (Mus musculus [2]): Non-toxic
- Activity (Mus musculus [3]): Non-toxic
- Activity (Mus musculus [4]): inactive
- minimal effective dose (Mus musculus [5]): 100 mg/kg
- Activity (Mus musculus [6]): inactive

Structure (SMILES): O=C(CN1C(=O)c2ccccc2C1=O)N1CCN(c2ccc(Cl)cc2)CC1
- Activity (Mus musculus [1]): inactive
- Activity (Mus musculus [2]): Non-toxic
- Activity (Mus musculus [3]): Non-toxic
- Activity (Rattus norvegicus [11]): 0%
- minimal effective dose (Mus musculus [7]): 100 mg/kg
- Activity (Rattus norvegicus [12]): 0%
- Activity (Mus musculus [4]): inactive
- minimal effective dose (Mus musculus [5]): 100 mg/kg
- Activity (Rattus norvegicus [13]): 0%
- Activity (Rattus norvegicus [14]): 0%
- Activity (Rattus norvegicus [15]): Non-toxic
- Activity (Rattus norvegicus [16]): 50%

Structure (SMILES): O=C(CN1C(=O)C2CCCCC2C1=O)N1CCOCC1 (configuration not stated)
- Activity (Mus musculus [1]): inactive
- Activity (Mus musculus [2]): Non-toxic
- minimal effective dose (Mus musculus [17]): 300 mg/kg
- MTC (Mus musculus [9]): 300 mg/kg
- Activity (Mus musculus [6]): inactive
- Activity (Mus musculus [8]): inactive

Structure (SMILES): O=C(CN1C(=O)C2C3C=CC(C3)C2C1=O)N1CCN(Cc2ccccc2)CC1 (configuration not stated)
- Activity (Mus musculus [1]): inactive
- Activity (Mus musculus [2]): Non-toxic
- Activity (Mus musculus [3]): Non-toxic
- Activity (Mus musculus [4]): inactive
- Activity (Mus musculus [6]): inactive
- Activity (Mus musculus [8]): inactive

Structure (SMILES): O=C(CN1C(=O)C2CCCCC2C1=O)N1CCN(c2ccc(Cl)cc2)CC1 (configuration not stated)
- Activity (Mus musculus [1]): inactive
- Activity (Mus musculus [2]): Non-toxic
- Activity (Mus musculus [3]): Non-toxic
- minimal effective dose (Mus musculus [7]): 300 mg/kg
- Activity (Mus musculus [4]): inactive
- Activity (Mus musculus [8]): inactive

Structure (SMILES): O=C(CN1C(=O)c2ccccc2C1=O)N1CCN(c2cccc(Cl)c2Cl)CC1
- Activity (Mus musculus [1]): inactive
- Activity (Mus musculus [2]): Non-toxic
- Activity (Mus musculus [3]): Non-toxic
- minimal effective dose (Mus musculus [7]): 100 mg/kg
- Activity (Mus musculus [4]): inactive
- Activity (Mus musculus [8]): inactive

Structure (SMILES): O=C(CN1C(=O)C2CCCCC2C1=O)N1CCN(c2ccccc2)CC1 (configuration not stated)
- Activity (Mus musculus [1]): inactive
- Activity (Mus musculus [2]): Non-toxic
- Activity (Mus musculus [3]): Non-toxic
- Activity (Mus musculus [4]): inactive
- minimal effective dose (Mus musculus [5]): 300 mg/kg
- Activity (Mus musculus [6]): inactive

Structure (SMILES): O=C(CN1C(=O)c2ccccc2C1=O)N1CCN(c2ccccc2)CC1
- Activity (Mus musculus [1]): inactive
- Activity (Mus musculus [2]): Non-toxic
- Activity (Mus musculus [3]): Non-toxic
- Activity (Mus musculus [4]): inactive
- minimal effective dose (Mus musculus [5]): 100 mg/kg
- Activity (Mus musculus [6]): inactive

Structure (SMILES): O=C(CN1C(=O)c2ccccc2C1=O)N1CCN(CCO)CC1
- Activity (Mus musculus [1]): inactive
- Activity (Mus musculus [2]): Non-toxic
- Activity (Mus musculus [3]): Non-toxic
- Activity (Mus musculus [4]): inactive
- Activity (Mus musculus [6]): inactive
- Activity (Mus musculus [8]): inactive

Structure (SMILES): O=C(CN1C(=O)c2ccccc2C1=O)N1CCN(Cc2ccccc2)CC1
- Activity (Mus musculus [1]): inactive
- Activity (Mus musculus [2]): Non-toxic
- Activity (Mus musculus [3]): Non-toxic
- Activity (Mus musculus [4]): inactive
- Activity (Mus musculus [6]): inactive
- Activity (Mus musculus [8]): inactive

Structure (SMILES): O=C(CN1C(=O)C2C3C=CC(C3)C2C1=O)N1CCN(c2ccccc2F)CC1 (configuration not stated)
- Activity (Mus musculus [1]): inactive
- Activity (Mus musculus [2]): Non-toxic
- Activity (Mus musculus [3]): Non-toxic
- Activity (Mus musculus [4]): inactive
- Activity (Mus musculus [6]): inactive
- Activity (Mus musculus [8]): inactive

Structure (SMILES): O=C(CN1C(=O)C2C3C=CC(C3)C2C1=O)N1CCN(c2cccc(Cl)c2)CC1 (configuration not stated)
- Activity (Mus musculus [1]): inactive
- Activity (Mus musculus [2]): Non-toxic
- Activity (Mus musculus [3]): Non-toxic
- Activity (Mus musculus [4]): inactive
- Activity (Mus musculus [6]): inactive
- Activity (Mus musculus [8]): inactive

Structure (SMILES): O=C(CN1C(=O)C2CCCCC2C1=O)N1CCN(c2cccc(Cl)c2)CC1 (configuration not stated)
- Activity (Mus musculus [1]): inactive
- Activity (Mus musculus [2]): Non-toxic
- Activity (Mus musculus [3]): Non-toxic
- Activity (Mus musculus [4]): inactive
- Activity (Mus musculus [6]): inactive
- Activity (Mus musculus [8]): inactive

Structure (SMILES): CCC1(C)CC(=O)NC1=O (configuration not stated) [ETHOSUXIMIDE]
- minimal effective dose (Mus musculus [10]): 100 mg/kg
- Activity (Mus musculus [2]): Non-toxic
- Activity (Mus musculus [3]): Non-toxic
- minimal effective dose (Mus musculus [17]): 300 mg/kg
- Activity (Mus musculus [6]): inactive
- Activity (Mus musculus [8]): inactive
